A selection: hits, their analogues and other compounds. The true share with any hit is near 3.1%.
KCNK9 block: inhibitors of human KCNK9 two-pore domain potassium channel. actives 1.2% (n = 310,000). HEK293 KCNK9, FluxOR thallium flux fluorescence; hits give low values. B-score at 10 µM. Q9NPC2;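 active = ratio B-score over 3 SD below the library mean, with starting fluorescence within 5 SD of its mean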;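 also: negative B-score means less thallium flux so channel inhibition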
KCNQ1 pot: potentiates or activates the human KCNQ1 potassium channel; P51787; CHO-K1 KCNQ1, thallium flux FluxOR fluorescence; hits give high values; B-score at 10 µM; actives 0.35% (n = 310,000);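 active = fluorescence ratio B-score, a plate-corrected score, at least three library SD, with initial intensity B-score within 5 SD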
Target sequence (P51787 whole entry, looked up): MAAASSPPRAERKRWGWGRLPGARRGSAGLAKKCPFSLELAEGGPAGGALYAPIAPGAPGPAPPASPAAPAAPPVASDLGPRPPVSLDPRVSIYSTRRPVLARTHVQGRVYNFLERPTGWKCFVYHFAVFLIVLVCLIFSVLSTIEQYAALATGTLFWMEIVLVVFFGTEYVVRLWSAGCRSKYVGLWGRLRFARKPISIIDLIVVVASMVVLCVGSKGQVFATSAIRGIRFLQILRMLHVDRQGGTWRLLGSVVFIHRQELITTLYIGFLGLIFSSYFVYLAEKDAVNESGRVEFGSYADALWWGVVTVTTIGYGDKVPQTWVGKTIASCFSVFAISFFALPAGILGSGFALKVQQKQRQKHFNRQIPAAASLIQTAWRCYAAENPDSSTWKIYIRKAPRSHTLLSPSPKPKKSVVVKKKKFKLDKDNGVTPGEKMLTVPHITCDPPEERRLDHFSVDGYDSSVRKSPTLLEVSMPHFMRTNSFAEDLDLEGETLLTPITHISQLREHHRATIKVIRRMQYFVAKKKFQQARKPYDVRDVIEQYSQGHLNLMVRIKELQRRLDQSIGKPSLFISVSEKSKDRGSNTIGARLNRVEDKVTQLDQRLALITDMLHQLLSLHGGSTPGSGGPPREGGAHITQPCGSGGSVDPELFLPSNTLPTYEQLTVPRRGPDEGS
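Material: CHO-K1 cells stably expressing KCNQ1. Medium: assay buffer for compound exposure, DMSO matched across wells. Reagent: K+/Tl+ depolarizing stimulus. Compound dosing: single-concentration screen. Times: 37 °C overnight plating, 90-min dark dye load, 20-min compound pretreatment. Technique: FluxOR Tl+ flux fluorescence.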
KCNQ1 inh: blocks the human KCNQ1 potassium channel; P51787; CHO-K1 KCNQ1, FluxOR thallium flux fluorescence; hits give high values; B-score at 10 µM; actives 1.3% (n = 310,000); AID 2642;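 active = compounds whose thallium flux B-score, printed positive for inhibition, exceeds three library SD while starting fluorescence stays within three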;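 also: channel opened by potassium depolarization with thallium stimulus after 20 min compound exposure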
KCNK3 inh: human KCNK3 channel inhibition, primary screen; CHO-KCNK3 thallium flux, FluxOR fluorescence; hits give low values; actives 0.84% (n = 340,000); O14649; B-score at 10 µM;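 active = B-score under library mean minus 4 SD, starting fluorescence ratio at most library mean plus 5 SD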;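 also: more negative B-score means stronger inhibition of thallium flux through KCNK3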
hERG rescue: shields human hERG channel from block by proarrhythmic agents. activation (rescue from dofetilide block), less the hit threshold, % at 10 µM. actives 0.51% (n = 310,000). Q12809. CHO-hERG, FluxOR thallium flux, dofetilide IC70 present;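 active = activation above the mean of controls blocked by dofetilide plus 5 SD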;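 also: thallium influx through hERG after potassium depolarization seen as dye fluorescence rise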
KCNK9 block conf: human KCNK9 inhibitor confirmation; shares compounds with KCNK9 block; HEK293 KCNK9 cells, FluxOR thallium flux fluorescence; inhibition, % at 10 µM; actives 43% (n = 4,900);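 active = thallium signal inhibited by more than 5 SD of the compound-free buffer control wells, on both duplicate plates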;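 also: 0% = assay buffer control wells without compound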
Kir2-1 spec: mouse Kir2.1 off-target activity of KCNK9 modulators | Kir2.1 cells, FluxOR thallium flux fluorescence | shares compounds with KCNK9 block | AID 492993 | inhibition, % at 10 µM | actives 4% (n = 4,900);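 active = thallium signal drop more than 5 SD beyond the mean of the no-compound control wells, seen in both duplicate plates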;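 also: signal is fluorescence rise after thallium addition divided by baseline fluorescence; plate controls were assay buffer only for no effect and full block by chlorpromazine control for full effect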
KCNK9 uninduced: second counter-screen for KCNK9 modulators: effect in non-induced cells; shares compounds with KCNK9 block; non-induced KCNK9-HEK293, FluxOR thallium flux; inhibition, % at 10 µM; actives 40% (n = 4,900); AID 492997;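 active = thallium signal drop beyond 5 SD of the untreated control mean, on both duplicate plates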;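 also: plate controls were buffer only IC0 wells for no effect and SID17386958 at its maximal inhibitory level for full effect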
* = called active by the depositor; i = inactive; x = not tested or not shown.

SMILES | KCNK9 block | KCNQ1 pot | KCNQ1 inh | KCNK3 inh | hERG rescue | KCNK9 block conf | Kir2-1 spec | KCNK9 uninduced
CC(C)c1ccc(OCc2ccc(C(=O)N3CCN(c4ccccn4)CC3)cc2)cc1 | i | i | 6* | i | -8 | i | i | i
Cc1ccccc1OCC(=O)NCCCNC(=O)c1ccncc1 | i | i | i | i | -5 | x | x | x
C(=Cc1c[nH]c2ccccc12)c1ccc2ccccc2n1 | x | x | x | i | x | x | x | x
COc1cc(C(Nc2ccccn2)c2ccc3ccc(C)nc3c2O)cc(OC)c1O (stereo unspecified) | i | i | i | i | -24 | x | x | x
Cc1ccc(Cn2ccc(NC(=O)c3cc(CC(C)C)on3)n2)cc1 | i | i | i | i | -11 | i | i | i
O=C(CN1C(=O)S/C(=C\c2cccc(Cl)c2)C1=O)NCCCn1ccnc1 | i | i | i | i | -18 | i | i | i
Cc1ncc([N+](=O)[O-])n1Cc1ccc(Br)cc1 | i | i | i | i | -5 | x | x | x
Cc1c(NC(=S)NC(=O)c2cc3ccccc3o2)cccc1C(=O)O | i | i | i | i | -12 | x | x | x
Nc1nonc1-c1nc2ccccc2n1CC(=O)Nc1ccccc1 | i | i | i | i | -4 | x | x | x
CCOC(=O)C1(CCCc2ccccc2)CCN(Cc2nccn2CC)CC1 | i | i | i | i | -17 | i | i | i
CCOC(=O)c1cccnc1SCC(=O)N(CC)c1cccc(C)c1 | i | i | i | i | -15 | i | i | i
Cn1cc(CN2CCN(c3ccc(Cl)cn3)CC2)c(-c2ccccc2F)n1 | i | i | i | i | -16 | i | i | i
Oc1ccc(Br)cc1-c1nc2cnccn2c1NC1CCCCC1 | -9.4* | i | i | i | -14 | i | i | 30%*
CCOC(=O)Cc1c(C)nc2c(-c3ccccc3)c(C)nn2c1C | i | i | i | i | -6 | i | i | i
CCCCNC(=O)c1onc(CSc2ccccc2)c1C(=O)O | i | i | i | i | -11 | x | x | x
COc1ccccc1C(=O)NCCC(=O)N(C)CC(=O)Nc1ccc(C)cc1 | i | i | i | i | -11 | x | x | x
O=C(c1cccc(C(F)(F)F)c1)C1CCCN(Cc2cccn2-c2ncccn2)C1 (stereo unspecified) | i | i | i | i | -24 | i | i | i
O=C(Nc1cnn(Cc2ccc(F)cc2)c1)c1cnn2c(C(F)F)cc(-c3ccccc3)nc12 | -13* | i | i | i | -10 | 50%* | i | 36%*
Cc1ccccc1NC(=O)CSc1nnc(CNC(=O)c2ccc3c(c2)OCO3)n1C | i | i | i | i | -7 | x | x | x
COc1cccc(C(=O)NC2CCN(C(=O)N3c4ccccc4Sc4ccccc43)CC2)c1 | i | i | i | i | -19 | x | x | x
Cc1ccccc1-n1nnnc1SCC(=O)Nc1ccc(S(=O)(=O)N2CCCC2)cc1 | i | i | i | i | 0 | x | x | x
CC(=O)c1ccc2c(c1)N(C)c1ccccc1S2 | i | i | i | i | -7 | i | i | i

Bioassay records as filed in PubChem BioAssay.
